Legend:
[1] = target: T1, Muscarinic acetylcholine receptor M3 (Homo sapiens, UniProt P20309); test: Inhibition of [3H]NMS binding to human muscarinic acetylcholine receptor M3 expressed in CHO cells; type: cell-based
How it was run: (§1)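 Competition binding against [3H]-NMS on membranes from CHO cells expressing cloned human m2 or m3 receptors. Affinity is taken from inhibition of specific binding, as the mean of two or more independent assays.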

[2] = target: T2, Muscarinic acetylcholine receptor M2 (Homo sapiens, UniProt P08172); test: Inhibition of [3H]NMS binding to human muscarinic acetylcholine receptor M2 expressed in CHO cells; type: cell-based; how it was run: as §1
T2 sequence (P08172 whole entry): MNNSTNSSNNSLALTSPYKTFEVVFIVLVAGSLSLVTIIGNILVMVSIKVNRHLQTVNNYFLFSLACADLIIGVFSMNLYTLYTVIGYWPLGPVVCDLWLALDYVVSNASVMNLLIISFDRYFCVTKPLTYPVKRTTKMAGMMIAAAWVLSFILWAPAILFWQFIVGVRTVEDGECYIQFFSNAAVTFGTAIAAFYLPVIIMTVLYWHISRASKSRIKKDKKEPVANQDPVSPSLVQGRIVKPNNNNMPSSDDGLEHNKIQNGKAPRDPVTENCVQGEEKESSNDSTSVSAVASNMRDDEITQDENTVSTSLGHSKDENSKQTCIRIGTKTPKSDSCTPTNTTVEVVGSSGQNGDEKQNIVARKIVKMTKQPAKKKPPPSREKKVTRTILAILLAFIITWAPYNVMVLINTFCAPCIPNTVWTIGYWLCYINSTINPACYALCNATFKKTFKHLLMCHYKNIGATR

Homo sapiens [3] = species: Homo sapiens; test: In vitro metabolic stability in human hepatic microsomes (1 mg protein/mL), expressed as the percent remaining after 30 min of incubation at […].; type: functional; conditions: Liver, 37 °C
How it was run: (§2)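 Test compound at 10 µM incubated 30 min at 37 °C with dog or human hepatic microsomes (1 mg protein/mL). Read-out is percent of parent remaining. More than 2 determinations.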

Canis familiaris [4] = species: Canis familiaris; test: In vitro metabolic stability in dog hepatic microsomes (1 mg protein/mL), expressed as the percent remaining after 30 min of incubation at […].; type: functional; conditions: Canis lupus familiaris, Liver, 37 °C; how it was run: as §2
[5] = target: T1, Muscarinic acetylcholine receptor M3; test: Ability to inhibit binding of [3H]NMS was determined by receptor binding assay using membranes from chinese hamster ovary (CHO) cells expressing cloned Muscarinic acetylcholine receptor M3; type: cell membranes
How it was run: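 Radioligand displacement of [3H]-NMS specific binding on membranes prepared from CHO cells transfected with cloned human m3 receptor. Affinity was derived from inhibition of specific binding. Each value is the mean of two or more independent assays.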

Canis familiaris [6] = test: Metacholine provocation test was conducted 4 hr after oral administration (1 mg/kg) in anesthetized dogs. The bronchodilatory activity is expressed as shifts; type: functional, Canis lupus familiaris
Homo sapiens [7] = species: Homo sapiens; test: In vitro metabolic stability in human hepatic microsomes (1 mg protein/mL) was reported as the percent remaining after 30 min of incubation […]; type: functional; conditions: Liver; how it was run: as §2

T1 sequence (P20309 whole entry): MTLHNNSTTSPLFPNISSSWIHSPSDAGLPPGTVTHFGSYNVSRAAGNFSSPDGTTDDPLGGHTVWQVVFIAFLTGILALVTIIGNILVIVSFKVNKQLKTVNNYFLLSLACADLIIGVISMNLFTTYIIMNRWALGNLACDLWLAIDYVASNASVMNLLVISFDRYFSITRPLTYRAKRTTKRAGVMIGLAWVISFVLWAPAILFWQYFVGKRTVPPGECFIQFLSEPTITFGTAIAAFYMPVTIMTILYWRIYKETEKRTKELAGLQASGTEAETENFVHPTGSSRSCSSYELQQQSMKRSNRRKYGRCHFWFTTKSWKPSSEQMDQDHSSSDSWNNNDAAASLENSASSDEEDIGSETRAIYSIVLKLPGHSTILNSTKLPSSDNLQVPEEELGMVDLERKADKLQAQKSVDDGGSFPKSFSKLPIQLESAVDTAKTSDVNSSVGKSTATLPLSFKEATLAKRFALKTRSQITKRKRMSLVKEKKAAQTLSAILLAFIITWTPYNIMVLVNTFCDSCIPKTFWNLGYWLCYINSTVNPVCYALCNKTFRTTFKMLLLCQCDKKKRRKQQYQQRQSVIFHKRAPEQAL

| Structure (SMILES) | Ki [1] [nM] | Ki [2] [nM] | Metabolic stability (Homo sapiens [3]) [%] | Metabolic stability (Canis familiaris [4]) [%] | Ki [5] [nM] | Activity (Canis familiaris [6]) | Metabolic stability (Homo sapiens [7]) [%] |
| --- | --- | --- | --- | --- | --- | --- | --- |
| O=C(NC1CCN(Cc2cccnc2)CC1)C(O)(c1ccccc1)C1CCCC1 (centres undefined) | 100 | 4600 |  |  |  |  |  |
| O=C(NC1CCN(Cc2ccccn2)CC1)C(O)(c1ccccc1)C1CCCC1 (centres undefined) | 14 | 320 |  |  |  |  |  |
| O=C(NC1CCN(Cc2ccccn2)CC1)[C@](O)(c1ccccc1)[C@@H]1CCC(F)(F)C1 | 13 | 2400 | 60 | 45 |  |  |  |
| O=C(NC1CCN(CC2CCCCCC2)CC1)[C@](O)(c1ccccc1)[C@@H]1CCC(F)(F)C1 |  | 17000 |  |  | 28 |  |  |
| O=C(NC1CCN(Cc2ccccc2)CC1)C(O)(c1ccccc1)C1CCCC1 (centres undefined) |  | 30 |  |  |  |  |  |
| COc1cccc(CN2CCC(NC(=O)C(O)(c3ccccc3)C3CCCC3)CC2)c1 (centres undefined) | 5.9 | 270 |  |  |  |  |  |
| O=C(NC1CCN(CC2CCCC2)CC1)C(O)(c1ccccc1)C1CCCC1 (centres undefined) | 270 | 14000 |  |  |  |  |  |
| Nc1cccc(CN2CCC(NC(=O)[C@](O)(c3ccccc3)[C@@H]3CCC(F)(F)C3)CC2)c1 | 6.9 | 330 | 90 | 88 |  |  |  |
| Cc1cccc(CN2CCC(NC(=O)[C@](O)(c3ccccc3)[C@@H]3CCC(F)(F)C3)CC2)c1 |  | 310 | 55 | 32 | 2 | 25 |  |
| Cc1cc(CN2CCC(NC(=O)C(O)(c3ccccc3)C3CCCC3)CC2)cs1 (centres undefined) | 3.5 | 24 |  |  |  |  |  |
| O=C(NC1CCN(Cc2ccncc2)CC1)C(O)(c1ccccc1)C1CCCC1 (centres undefined) | 190 | 6400 |  |  |  |  |  |
| O=C(NC1CCN(CC2CCCCC2)CC1)C(O)(c1ccccc1)C1CCCC1 (centres undefined) | 17 | 3300 |  |  |  |  |  |
| O=C(NC1CCN(CC2CCCCCCC2)CC1)C(O)(c1ccccc1)C1CCCC1 (centres undefined) | 93 | 9400 |  |  |  |  |  |
| COc1cccc(CN2CCC(NC(=O)[C@](O)(c3ccccc3)[C@@H]3CCC(F)(F)C3)CC2)c1 |  |  | 46 | 53 |  |  |  |
| Cc1cccc(CN2CCC(NC(=O)C(O)(c3ccccc3)C3CCCC3)CC2)c1 (centres undefined) | 2.3 | 70 |  |  |  |  |  |
| O=C(NC1CCN(Cc2ccsc2)CC1)C(O)(c1ccccc1)C1CCCC1 (centres undefined) | 3.6 | 79 |  |  |  |  |  |
| Nc1ccc(CN2CCC(NC(=O)[C@](O)(c3ccccc3)[C@@H]3CCC(F)(F)C3)CC2)cc1F | 6.1 | 310 | 78 | 78 |  |  |  |
| NCc1cccc(CN2CCC(NC(=O)[C@](O)(c3ccccc3)[C@@H]3CCC(F)(F)C3)CC2)c1 | 21 | 3400 | 80 | 77 |  |  |  |
| CC(C)=CCCN1CCC(NC(=O)[C@](O)(c2ccccc2)C2CCCC2)CC1 |  | 490 | 54 | 31 |  | 5.2 |  |
| O=C(NC1CCN(Cc2ccsc2)CC1)[C@](O)(c1ccccc1)[C@@H]1CCC(F)(F)C1 |  |  | 35 | 37 |  |  |  |

| Structure (SMILES) | Ki [1] [nM] | Ki [2] [nM] | Metabolic stability (Homo sapiens [3]) [%] | Metabolic stability (Canis familiaris [4]) [%] | Ki [5] [nM] | Activity (Canis familiaris [6]) | Metabolic stability (Homo sapiens [7]) [%] |
| --- | --- | --- | --- | --- | --- | --- | --- |
| O=C(NC1CCN(Cc2ccccc2)CC1)[C@](O)(c1ccccc1)[C@@H]1CCC(F)(F)C1 | 3.8 | 260 | 47 | 45 |  |  |  |
| CC(C)=CCCN1CCC(NC(=O)[C@](O)(c2ccccc2)[C@H]2CC[C@H](O)C2)CC1 | 18 | 2300 | 76 | 75 |  | 2.9 |  |
| Nc1ccc(CN2CCC(NC(=O)[C@](O)(c3ccccc3)[C@@H]3CCC(F)(F)C3)CC2)nc1 | 15 | 930 |  |  |  |  |  |
| CC(C)=CCCN1CCC(NC(=O)[C@](O)(c2ccccc2)[C@H]2CCC(F)(F)C2)CC1 | 16 | 1400 | 75 | 77 |  |  |  |
| CC(C)=CCCN1CCC(NC(=O)[C@](O)(c2ccccc2)[C@@H]2CCC(F)(F)C2)CC1 | 6.2 | 2000 | 68 | 70 |  | 4.2 |  |
| O=C(NC1CCN(CC2CCCCC2)CC1)[C@](O)(c1ccccc1)[C@@H]1CCC(F)(F)C1 | 18 | 21000 | 86 | 70 |  | 2.3 |  |
| O=C(NC1CCN(Cc2cccc(O)c2)CC1)[C@](O)(c1ccccc1)[C@@H]1CCC(F)(F)C1 | 5.4 | 37 | 56 | 73 |  |  |  |
| O=C(NC1CCN(Cc2cccc(F)c2)CC1)[C@](O)(c1ccccc1)[C@@H]1CCC(F)(F)C1 | 3.1 | 480 |  | 23 |  |  | 52 |
| Nc1cccc(CN2CCC(NC(=O)[C@](O)(c3ccccc3)[C@@H]3CCC(F)(F)C3)CC2)n1 | 2.8 | 530 | 80 | 84 |  | >64 |  |
| CC(C)=CCCN1CCC(NC(=O)[C@](O)(c2ccccc2)[C@H]2CC[C@H](F)C2)CC1 | 19 | 1300 | 66 | 60 |  |  |  |
| O=C(NC1CCN(Cc2cccc(CO)c2)CC1)[C@](O)(c1ccccc1)[C@@H]1CCC(F)(F)C1 |  | 6900 | 34 | 73 |  | 3.1 |  |
| Cc1cccc(CN2CCC(NC(=O)C(O)(c3ccccc3)C3CCCC3)CC2)n1 (centres undefined) | 11 | 2400 |  |  |  |  |  |
| O=C(NC1CCN(CC2CCCCCC2)CC1)C(O)(c1ccccc1)C1CCCC1 (centres undefined) | 12 | 3100 |  |  |  |  |  |
| Nc1ccc(CN2CCC(NC(=O)[C@](O)(c3ccccc3)[C@@H]3CCC(F)(F)C3)CC2)cc1 | 7.8 | 220 | 88 | 89 |  | 43 |  |
| CC(C)=CCCN1CCC(NC(=O)[C@](O)(c2ccccc2)[C@H]2CC[C@@H](F)C2)CC1 | 11 | 2300 | 75 | 64 |  |  |  |
| O=C(NC1CCN(Cc2ccoc2)CC1)C(O)(c1ccccc1)C1CCCC1 (centres undefined) | 50 | 1800 |  |  |  |  |  |
| Cc1ccccc1CN1CCC(NC(=O)C(O)(c2ccccc2)C2CCCC2)CC1 (centres undefined) | 220 | 37000 |  |  |  |  |  |
| Cc1cccc(CN2CCC(NC(=O)[C@](O)(c3ccccc3)[C@@H]3CCC(F)(F)C3)CC2)n1 |  |  | 52 | 24 |  |  |  |
| Cc1ccc(CN2CCC(NC(=O)C(O)(c3ccccc3)C3CCCC3)CC2)cc1 (centres undefined) | 6.4 | 22 |  |  |  |  |  |

From ChEMBL document CHEMBL1133569, “A potent, long-acting, orally active (2R)-2-[(1R)-3, 3-difluorocyclopentyl]-2-hydroxy-2-phenylacetamide: novel muscarinic M(3) receptor antagonist with high selectivity for M(3) over M(2) receptors” (J Med Chem, 2000)
